Laboratory results reported in ChEMBL document CHEMBL4699510, “Discovery of a series of ester-substituted NLRP3 inflammasome inhibitors” (Bioorg Med Chem Lett, 2020).

Tests used:
[1] = Inhibition of TNFalpha production in human PBMC
[2] = Effective permeability of compound by PAMPA; type: ADME; details: read-out: Peff
[3] = Inhibition of IL-6 production in human PBMC
[4] = biological target: NACHT, LRR and PYD domains-containing protein 3 (Homo sapiens, UniProt Q96P20); test: Inhibition of NLRP3 in human PBMC cells assessed as inhibition of LPS and ATP-induced IL-1beta production; type: cell-based
NACHT, LRR and PYD domains-containing protein 3, sequence (Q96P20 whole entry, the tested form may be a part): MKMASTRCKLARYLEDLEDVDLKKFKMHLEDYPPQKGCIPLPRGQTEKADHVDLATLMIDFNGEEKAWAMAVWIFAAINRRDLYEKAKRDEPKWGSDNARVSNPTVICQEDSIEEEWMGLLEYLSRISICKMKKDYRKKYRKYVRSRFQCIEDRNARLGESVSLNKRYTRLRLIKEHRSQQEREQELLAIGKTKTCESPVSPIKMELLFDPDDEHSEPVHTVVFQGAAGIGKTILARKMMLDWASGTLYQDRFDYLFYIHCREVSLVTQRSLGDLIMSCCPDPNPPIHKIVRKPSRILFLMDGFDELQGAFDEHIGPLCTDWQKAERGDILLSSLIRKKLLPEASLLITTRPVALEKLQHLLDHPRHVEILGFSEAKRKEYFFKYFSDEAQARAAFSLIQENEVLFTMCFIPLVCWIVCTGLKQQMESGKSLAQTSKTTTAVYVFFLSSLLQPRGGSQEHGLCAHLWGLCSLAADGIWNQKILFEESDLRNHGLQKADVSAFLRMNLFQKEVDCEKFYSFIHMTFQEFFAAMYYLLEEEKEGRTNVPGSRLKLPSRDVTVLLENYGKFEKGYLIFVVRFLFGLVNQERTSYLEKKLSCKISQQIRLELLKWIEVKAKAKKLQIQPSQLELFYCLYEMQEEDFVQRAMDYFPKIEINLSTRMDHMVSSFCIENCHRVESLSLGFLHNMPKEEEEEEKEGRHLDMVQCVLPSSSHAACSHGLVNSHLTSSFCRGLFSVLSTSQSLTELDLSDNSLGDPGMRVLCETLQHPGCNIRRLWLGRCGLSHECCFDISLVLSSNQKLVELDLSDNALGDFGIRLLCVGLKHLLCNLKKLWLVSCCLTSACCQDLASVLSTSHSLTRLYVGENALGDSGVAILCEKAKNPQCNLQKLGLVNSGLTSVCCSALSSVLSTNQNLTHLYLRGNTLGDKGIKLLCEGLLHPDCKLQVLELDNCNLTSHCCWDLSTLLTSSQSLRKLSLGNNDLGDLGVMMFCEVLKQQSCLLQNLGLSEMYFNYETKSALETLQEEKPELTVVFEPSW

[5] = Stability in mouse blood assessed as compound remaining measured after 1 hr; type: ADME, tissue-based; details: read-out: Stabilty
How it was run: (§1)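 Compound incubated in whole blood (human or mouse) at 37° C for one hour; stability expressed as percentage of compound remaining.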

[6] = Stability in human blood assessed as compound remaining measured after 1 hr; type: ADME, tissue-based; details: read-out: Stabilty; how it was run: as §1

SMILES | IC50 [4] [µM] | other results
CC(C)(O)c1coc(S(=O)(=O)[N-]C(=O)Nc2c3c(cc4c2CCC4)CCC3)c1.[Na+] |  | IC50 [1]: > 40 µM; Papp [2]: < 0.0003 ×10⁻⁶ cm/s; IC50 [3]: > 40 µM
Cc1nnc(CNC(=O)Nc2c3c(cc4c2CCC4)CCC3)o1 | > 20 | 
CCOC(=O)CNC(=O)Nc1c(C)cccc1C | > 20 | 
CCOC(=O)CNC(=O)Nc1c2c(cc3c1CCC3)CCCC2 | > 20 | 
CCOC(=O)[C@@H](Cc1ncccn1)NC(=O)Nc1c2c(cc3c1CCC3)CCC2 |  | IC50 [1]: 2.7 µM; Papp [2]: 8.2 ×10⁻⁶ cm/s; IC50 [3]: 4.3 µM; remaining at 1 h [5]: 0%; remaining at 1 h [6]: 92.4%
Cc1nc(CNC(=O)Nc2c3c(cc4c2CCC4)CCC3)no1 | > 20 | 
CN(C)C(=O)CNC(=O)Nc1c2c(cc3c1CCC3)CCC2 | > 20 | 
O=C(O)CNC(=O)Nc1c2c(cc3c1CCC3)CCC2 | > 20 | 
COC(=O)CC(=O)Nc1c2c(cc3c1CCC3)CCC2 | > 20 | 
COC(=O)C(CCc1ccccc1)NC(=O)Nc1c2c(cc3c1CCC3)CCC2 (stereo not drawn) | > 20 | 
CCOC(=O)CNC(=O)NC(c1ccccc1)c1ccccc1 | > 20 | 
CCOC(=O)CNC(=O)Nc1c2c(nc3c1CCC3)CCC2 | > 20 | 
CCOC(=O)CNC(=O)NC12CC3CC(CC(C3)C1)C2 | > 20 | 
CC(C)(O)c1coc(S(=O)(=O)NC(=O)Nc2ccccc2)c1 | > 20 | 
COC(=O)[C@@H](Cc1ccncc1)NC(=O)Nc1c2c(cc3c1CCC3)CCC2 | > 20 | 
CC(C)(C)OC(=O)CNC(=O)Nc1c2c(cc3c1CCC3)CCC2 | > 20 | 
O=C(CNS(=O)(=O)c1ccccc1)Nc1c2c(cc3c1CCC3)CCC2 | > 20 | 
COC(=O)C(C)(C)NC(=O)Nc1c2c(cc3c1CCC3)CCC2 | > 20 | 
COC(=O)CNC(=O)Nc1c(C(C)C)cccc1C(C)C | > 20 | 
CNC(=O)CNC(=O)Nc1c2c(cc3c1CCC3)CCC2 | > 20 | 
CC(C)(O)c1coc(S(=O)(=O)NC(=O)Nc2cccc3c2CCC3)c1 | > 20 | 
O=C(CS(=O)(=O)Nc1ccccc1)Nc1c2c(cc3c1CCC3)CCC2 | > 20 | 
CCOC(=O)[C@@H](Cc1cnccn1)NC(=O)Nc1c2c(cc3c1CCC3)CCC2 |  | Papp [2]: 13.9 ×10⁻⁶ cm/s; remaining at 1 h [5]: 0%; remaining at 1 h [6]: 79.2%
O=C(O)CC(=O)Nc1c2c(cc3c1CCC3)CCC2 | > 20 | 
CCOC(=O)CNC(=O)Nc1c2c(c(Cl)c3c1CCC3)CCC2 | > 20 | 
